We go through 21 compounds from ChEMBL document CHEMBL1130158, “Alkyl-substituted amino acid amides and analogous di- and triamines: new non-peptide G protein activators” (J Med Chem, 1997).

Test [1] relates to HL-60. Put plainly: Efficacy expressed as maximal stimulation of GTP hydrolysis in HL-60 membranes at a concentration 7.5 uM. Format: functional, Homo sapiens. Put shortly: (§1)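 HL-60 cells grown in suspension, differentiated toward neutrophil-like cells with dibutyryl-cAMP (0.2 mM) for 48 h; membranes prepared and steady-state GTP hydrolysis measured with [γ-32P]GTP over increasing compound concentrations. Triplicate determinations, at least three independent experiments. Efficacy = maximal stimulation above basal activity, at the concentration giving maximal stimulation; pEC50 = -log half-maximal concentration, means ± SD.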

Test [2] relates to HL-60. Put plainly: -log of the half-maximal concentration for stimulation of GTPase in HL-60 membrane. The format is functional. As to conditions: Homo sapiens. In short, it runs like this:
as §1

The test system of test [3] is HL-60. Put plainly: Efficacy expressed as maximal stimulation of GTP hydrolysis in HL-60 membranes at a concentration 10 uM. The format is functional, Homo sapiens. Put shortly: as §1
Test [4] has as its system HL-60. Put plainly: -log of the half-maximal concentration for stimulation of GTPase in HL-60 membrane (sensitive to PTX). The format is functional. As to conditions: Homo sapiens. In short, it runs like this: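 Differentiated HL-60 cells (dibutyryl-cAMP 0.2 mM, 48 h) incubated overnight with pertussis toxin (200 ng/mL) or left untreated; membranes prepared and steady-state [γ-32P]GTP hydrolysis measured across increasing concentrations. PTX sensitivity judged by comparing treated with control membranes. Triplicates; pEC50 = -log half-maximal concentration, mean ± SD.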

Test [5] deals with HL-60. Put plainly: Efficacy expressed as maximal stimulation of GTP hydrolysis in HL-60 membranes at a concentration 0.75 uM. Format: functional, Homo sapiens. Put shortly: as §1
The subject of test [6] is HL-60. Briefly: Efficacy expressed as maximal stimulation of GTP hydrolysis in HL-60 membranes at a concentration 30 uM. The format is functional, Homo sapiens. Put shortly:
as §1

The test system of test [7] is HL-60. Put plainly: Efficacy expressed as maximal stimulation of GTP hydrolysis in HL-60 membranes at a concentration 5 uM. Format: functional, Homo sapiens. Put shortly:
as §1

The subject of test [8] is HL-60. Briefly: Efficacy expressed as maximal stimulation of GTP hydrolysis in HL-60 membranes at a concentration 300 uM. The format is functional, Homo sapiens. In short, it runs like this: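 Steady-state GTP hydrolysis of the membranes was measured over increasing compound concentrations in triplicate, across at least three independent experiments. Efficacy is the maximal stimulation above basal activity, with the concentration giving that maximum reported.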

For test [9], the system named is HL-60. Put plainly: Efficacy expressed as maximal stimulation of GTP hydrolysis in HL-60 membranes at a concentration 2 uM. Format: functional, Homo sapiens. In short, it runs like this: as §1
For test [10], the system named is HL-60. Briefly: Efficacy expressed as maximal stimulation of GTP hydrolysis in HL-60 membranes at a concentration 3 uM. The format is functional, Homo sapiens. Put shortly:
as §1

Test [11] deals with Histamine H1 receptor (Cavia porcellus) (UniProt P31389). Briefly: Histamine activity against H1 receptor of guinea pig ileum. Format: tissue-based.
The subject of test [12] is HL-60. Put plainly: Efficacy expressed as maximal stimulation of GTP hydrolysis in HL-60 membranes at a concentration 20 uM. Format: functional, Homo sapiens. In short, it runs like this: as §1
Test [13] concerns the target Histamine H1 receptor (Cavia porcellus) (UniProt P31389). Briefly: Histamine activity against Histamine H1 receptor of guinea pig ileum. Format: tissue-based.
For test [14], the target named is Histamine H3 receptor (Cavia porcellus) (UniProt Q9JI35). Put plainly: Histamine activity against Histamine H3 receptor of guinea pig ileum. Format: tissue-based.
For test [15], the target named is Muscarinic acetylcholine receptor M3 (Cavia porcellus) (UniProt Q8VH26). Put plainly: Affinity towards Muscarinic acetylcholine receptor M3 in guinea pig ileum. Format: tissue-based.
For test [16], the target named is Histamine H2 receptor (Cavia porcellus) (UniProt P47747). Briefly: Histamine activity against Histamine H2 receptor of guinea pig atrium. As to conditions: Cardiac atrium. Format: tissue-based.
Chain of Histamine H2 receptor (Cavia porcellus) (P47747 whole entry): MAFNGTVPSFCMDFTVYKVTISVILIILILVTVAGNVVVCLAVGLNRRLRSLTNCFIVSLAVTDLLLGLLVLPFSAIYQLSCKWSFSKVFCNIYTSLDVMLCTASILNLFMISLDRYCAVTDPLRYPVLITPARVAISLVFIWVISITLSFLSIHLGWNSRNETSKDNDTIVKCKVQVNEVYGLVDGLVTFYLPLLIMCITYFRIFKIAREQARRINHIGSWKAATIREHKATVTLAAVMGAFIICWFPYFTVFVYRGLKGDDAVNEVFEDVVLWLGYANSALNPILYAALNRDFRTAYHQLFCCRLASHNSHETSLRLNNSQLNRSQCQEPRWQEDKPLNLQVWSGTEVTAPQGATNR

Chain of Histamine H1 receptor (Cavia porcellus) (P31389 whole entry): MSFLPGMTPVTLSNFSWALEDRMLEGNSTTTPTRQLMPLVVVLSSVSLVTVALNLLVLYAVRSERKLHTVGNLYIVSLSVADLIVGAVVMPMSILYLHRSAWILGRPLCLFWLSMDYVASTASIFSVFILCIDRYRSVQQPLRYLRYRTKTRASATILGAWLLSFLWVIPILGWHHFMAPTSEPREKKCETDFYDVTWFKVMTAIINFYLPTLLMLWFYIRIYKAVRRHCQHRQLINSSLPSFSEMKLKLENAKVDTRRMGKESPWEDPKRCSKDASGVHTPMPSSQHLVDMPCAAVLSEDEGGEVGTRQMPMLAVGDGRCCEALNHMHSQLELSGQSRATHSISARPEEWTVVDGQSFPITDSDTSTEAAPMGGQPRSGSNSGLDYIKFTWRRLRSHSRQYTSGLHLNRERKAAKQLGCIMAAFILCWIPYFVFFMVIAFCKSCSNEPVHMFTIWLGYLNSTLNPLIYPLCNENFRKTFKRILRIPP
Chain of Histamine H3 receptor (Cavia porcellus) (Q9JI35 whole entry): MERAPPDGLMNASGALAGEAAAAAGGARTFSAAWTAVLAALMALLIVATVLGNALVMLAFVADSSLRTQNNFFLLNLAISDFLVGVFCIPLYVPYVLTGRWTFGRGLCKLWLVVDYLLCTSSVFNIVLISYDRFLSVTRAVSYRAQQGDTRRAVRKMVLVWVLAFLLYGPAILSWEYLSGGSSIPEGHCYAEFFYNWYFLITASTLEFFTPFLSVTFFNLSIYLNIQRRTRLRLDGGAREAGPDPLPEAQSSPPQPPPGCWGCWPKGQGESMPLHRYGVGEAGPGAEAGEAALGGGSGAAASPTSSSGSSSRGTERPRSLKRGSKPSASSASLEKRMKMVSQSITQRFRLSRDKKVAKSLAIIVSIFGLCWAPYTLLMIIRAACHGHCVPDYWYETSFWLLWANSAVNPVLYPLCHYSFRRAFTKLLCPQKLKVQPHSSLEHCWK
Chain of Muscarinic acetylcholine receptor M3 (Cavia porcellus) (Q8VH26 1-587): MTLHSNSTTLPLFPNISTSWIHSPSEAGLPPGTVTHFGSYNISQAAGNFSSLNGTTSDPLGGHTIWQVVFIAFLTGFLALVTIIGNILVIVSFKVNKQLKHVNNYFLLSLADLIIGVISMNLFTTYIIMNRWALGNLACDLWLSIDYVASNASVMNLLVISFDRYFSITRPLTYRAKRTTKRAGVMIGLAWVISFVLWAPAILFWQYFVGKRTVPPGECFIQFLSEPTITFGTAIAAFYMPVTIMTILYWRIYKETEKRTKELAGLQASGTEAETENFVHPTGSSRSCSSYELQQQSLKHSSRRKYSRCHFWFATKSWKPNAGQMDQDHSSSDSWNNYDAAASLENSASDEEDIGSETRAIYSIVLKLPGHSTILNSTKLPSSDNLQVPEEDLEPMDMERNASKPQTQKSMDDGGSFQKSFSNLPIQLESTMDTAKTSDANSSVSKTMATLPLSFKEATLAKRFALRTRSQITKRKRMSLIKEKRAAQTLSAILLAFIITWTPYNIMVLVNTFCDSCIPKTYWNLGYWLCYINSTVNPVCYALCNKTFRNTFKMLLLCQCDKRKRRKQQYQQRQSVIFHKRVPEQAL

Broadly, the EC50 is the concentration giving half of the maximal effect. The compound `CCCCCCCCCCCCNC(=O)[C@@H](N)CCCN=C(N)N` returned an Efficacy in the test on HL-60 [1] of 92%. The same compound gave an EC50 with HL-60 [2] of 794 nM.
Take `CC[C@H](C)[C@H](N)C(=O)N[C@@H](CC(N)=O)C(=O)N[C@@H](CC(C)C)C(=O)N[C@@H](CCCCN)C(=O)N[C@@H](C)C(=O)N[C@@H](CC(C)C)C(=O)N[C@@H](C)C(=O)N[C@@H](C)C(=O)N[C@@H](CC(C)C)C(=O)N[C@@H](C)C(=O)N[C@@H](CCCCN)C(=O)N[C@@H](CCCCN)C(=O)N[C@H](C(=O)N[C@@H](CC(C)C)C(N)=O)[C@@H](C)CC`: the Efficacy in the test on HL-60 [3] stood at 100%. This compound showed an EC50 with HL-60 [4] of 3160 nM.
In the case of `CCCCCCCCCCCCCCCCNCC(N)CCCCN` (stereo unspecified), the Efficacy with HL-60 [5] is reported as 84%. Also, the EC50 in the test with HL-60 [4] is 251 nM.
As for `CCCCCCCCCCCCNC(=O)CNC(=O)CN`, the Efficacy in the test on HL-60 [6] worked out at 120%. Besides, in the test with HL-60 [2], the EC50 is 5010 nM.
Turning to `CCCCCCCCCCCCNC(=O)C(N)CN` (stereo unspecified), the Efficacy with HL-60 [3] turned out to be 131%. The compound further had a half-maximal effective concentration (EC50) with HL-60 [2] of 2510 nM.
As for `CCCCCCCCCCCCNC(=O)[C@H](N)CCCCN`, the Efficacy with HL-60 [7] turned out to be 108%. Further, a half-maximal response with HL-60 [4] (EC50) required 794 nM.
With `CCCCCCCCCCCCNC(=O)[C@@H](N)CCCCN` [N-DODECYL LYSINE AMIDE], the Efficacy with HL-60 [7] worked out at 116%. Besides, the EC50 in the test with HL-60 [4] was 794 nM.
On to `CCCCCCCCCCCCNC(=O)C(N)CCN` (stereo unspecified), for which the Efficacy with HL-60 [3] is 105%. In the test with HL-60 [2], the midpoint of the response, the EC50, lay at 1260 nM.
For `CCCCCCCCCCCCNC(=O)[C@@H](N)CCC/N=C(\N)N[N+](=O)[O-]`, the Efficacy in the test with HL-60 [8] stood at 156%.
With `CCCCCCCCCCCCCCCCNC(=O)[C@@H](N)CCCCN` [LYCETAMINE], the Efficacy with HL-60 [9] is recorded as 90%. In addition, in the test on HL-60 [4], the EC50 was 501 nM.
In turn, `CCCCCCCCCCCCNCC(N)CCN` (stereo unspecified) showed an Efficacy in the test on HL-60 [10] of 128%. Besides, in the test with HL-60 [2], a half-maximal response (EC50) required 631 nM.
In the test with HL-60 [3], `CCCCCCCCCCCCNC(=O)C(N)CCCN` (stereo unspecified) had an Efficacy of 117%. This compound had an EC50 in the test with HL-60 [2] of 2510 nM. The same compound displayed a -Log K in test [11] of 5.3.
Take `CCCCCCCCCCCCNC(=O)CN`: the Efficacy in the test on HL-60 [12] amounted to 100%. The compound also showed an EC50 in the test with HL-60 [2] of 3980 nM.
`CCCCCCCCCCCCCCNCC(N)CCCCN` (stereo unspecified) had an Efficacy in the test on HL-60 [5] of 117%. Also, the EC50 in the test with HL-60 [4] was 251 nM.
Turning to `CCCCCCCCCCCCNCCN=C(N)N`, the Efficacy with HL-60 [1] worked out at 128%. In addition, in the test with HL-60 [2], a half-maximal response (EC50) required 1000 nM.
For `CCCCCCCCCCCCNC(=O)[C@@H](N)Cc1c[nH]cn1`, the Efficacy in the test on HL-60 [12] was 125%. Besides, the EC50 in the test on HL-60 [2] was 3160 nM.
Regarding `CCCCCCCCCCCCNCCN`, the Efficacy with HL-60 [7] was 92%. Further, a half-maximal response in the test with HL-60 [2] (EC50) required 1000 nM.
As to `CCCCCCCCCCCCNCC(N)CCCCN` (stereo unspecified), the Efficacy in the test on HL-60 [9] turned out to be 120%. The EC50 with HL-60 [4] is 501 nM.
Regarding `CCCCCCCCCCCCNC(=O)[C@@H](N)CCC(N)=O`, the Efficacy in the test with HL-60 [6] is on record as 110%. The same compound gave an EC50 in the test on HL-60 [2] of 7940 nM.
In the test with HL-60 [10], `CCCCCCCCCCCCCCNC(=O)[C@@H](N)CCCCN` gave an Efficacy of 100%. Also, the response in the test on HL-60 [4] was half-maximal at 501 nM (EC50).
As for `CCCCCCCCCCCCNCC(N)CCCN` (stereo unspecified), the Efficacy in the test on HL-60 [7] came to 126%. In the test on HL-60 [2], this compound showed an EC50 of 1000 nM. Also, the -Log K in test [13] was 5.4; in test [14], less than 6; in [15] it was 5.2; in test [16] it was 4.1.
